Assay results taken from ChEMBL document CHEMBL4130618, “Paralithocins, Antimicrobial Peptides with Unusual Disulfide Connectivity from the Red King Crab, Paralithodes camtschaticus” (2018).
≈ marks a conversion by molar mass, not a printed value.

How the values were obtained:
Type in all cases: functional
Vibrio anguillarum = assay: Antibacterial activity against Listonella anguillarum AL104 measured after 72 hrs; conditions: AL104, 72 h
Method in brief: (§1)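 Marine strains were grown in Mueller Hinton broth. Peptide in 2-fold dilutions in double-distilled water (1.6–100 μM, up to 200 μM for selected marine strains), 50 μL plus an equal volume of growing bacteria at 5 × 10^3 cells/well, 72 h at 12 °C. OD was monitored. MIC is the lowest concentration giving OD <50% of the water growth control.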

Staphylococcus aureus = assay: Antibacterial activity against Staphylococcus aureus ATCC 9144 measured after 24 hrs; conditions: ATCC 9144, 24 h
Method in brief: (§2)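 Purified native peptide in 2-fold serial dilutions in double-distilled water (1.6–100 μM). 50 μL was mixed with an equal volume of actively growing bacteria (5 × 10^3 cells/well) in Mueller Hinton broth and incubated 24 h at 37 °C. Growth was followed by OD. MIC is the lowest concentration giving OD <50% of the water growth control, read at control OD ≈0.3.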

Aeromonas salmonicida = assay: Antibacterial activity against Aeromonas salmonicida AL2020 measured after 72 hrs; conditions: AL2020, 72 h; method in brief: as §1
Carnobacterium mobile = assay: Antibacterial activity against Carnobacterium mobile measured after 72 hrs
Method in brief: (§3)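 Carnobacteria were grown in modified tryptic soy broth with 5% glucose and 2% NaCl. 2-fold peptide dilutions in double-distilled water (1.6–100 μM, up to 200 μM for selected marine strains), 50 μL mixed 1:1 with growing cells (5 × 10^3/well), incubated 72 h at 12 °C. MIC is the lowest concentration with OD below 50% of the water growth control.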

Pseudomonas aeruginosa = assay: Antibacterial activity against Pseudomonas aeruginosa […] measured after 24 hrs; method in brief: as §2
Yersinia ruckeri = assay: Antibacterial activity against Yersinia ruckeri CCUG 14190 measured after 72 hrs; conditions: CCUG 14190, 72 h; method in brief: as §1
[1] = test system: Corynebacterium glutamicum; assay: Antibacterial activity against Corynebacterium glutamicum ATCC 13032 measured after 24 hrs; conditions: ATCC 13032, 24 h; method in brief: as §2
Carnobacterium funditum = assay: Antibacterial activity against Carnobacterium funditum CCUG 34644 measured after 72 hrs; conditions: CCUG 34644, 72 h; method in brief: as §3
Escherichia coli = assay: Antibacterial activity against Escherichia coli ATCC 25922 measured after 24 hrs; conditions: ATCC 25922, 24 h; method in brief: as §2
Carnobacterium divergens = assay: Antibacterial activity against Carnobacterium divergens measured after 72 hrs; method in brief: as §3
[2] = test system: Carnobacterium maltaromaticum; assay: Antibacterial activity against Carnobacterium maltaromaticum CCUG 34645 measured after 72 hrs; conditions: CCUG 34645, 72 h; method in brief: as §3

MIC (Vibrio anguillarum) | MIC (Staphylococcus aureus) | MIC (Aeromonas salmonicida) | MIC (Carnobacterium mobile) | MIC (Pseudomonas aeruginosa) | MIC (Yersinia ruckeri) | MIC [1] | MIC (Carnobacterium funditum) | MIC (Escherichia coli) | MIC (Carnobacterium divergens) | MIC [2] | Compound
> 100 µM | > 100 µM | 200 µM (≈ 816 µg/mL) | 100 µM (≈ 408 µg/mL) | > 100 µM | > 100 µM | 50 µM (≈ 204 µg/mL) | 200 µM (≈ 816 µg/mL) | > 100 µM | 200 µM (≈ 816 µg/mL) | 200 µM (≈ 816 µg/mL) | CC[C@H](C)[C@@H]1NC(=O)[C@H](CO)NC(=O)[C@H](CO)NC(=O)[C@@H](NC(=O)[C@H](CO)NC(=O)[C@@H]2CCCN2C(=O)[C@H](CCC(N)=O)NC(=O)[C@H](CCC(N)=O)NC(=O)[C@@H](N)Cc2c[nH]c3ccccc23)CSSC[C@@H](C(=O)N[C@@H](CCCNC(=N)N)C(=O)N[C@@H](CCCNC(=N)N)C(=O)NCC(=O)N2CCC[C@H]2C(=O)N[C@H](C(=O)N[C@@H](Cc2ccc(O)cc2)C(=O)O)[C@@H](C)CC)NC(=O)[C@H](CO)NC(=O)[C@H](C)NC(=O)[C@@H]2CSSC[C@H]3NC(=O)[C@H](C)NC(=O)[C@H](CO)NC(=O)[C@H](CCCCN)NC(=O)CNC(=O)[C@@H]4CSSC[C@H](NC(=O)[C@H](CCCNC(=N)N)NC(=O)CNC(=O)[C@H](CO)NC(=O)[C@H](Cc5ccc(O)cc5)NC(=O)[C@H](CO)NC(=O)[C@H]([C@@H](C)CC)NC3=O)C(=O)NCC(=O)N[C@@H](CSSC[C@H](NC1=O)C(=O)N[C@@H](CC(=O)O)C(=O)N[C@@H](Cc1ccc(O)cc1)C(=O)N[C@@H](CO)C(=O)N4)C(=O)N2
1.6 µM | 100 µM | 3.1 µM | 6.3 µM | 1.6 µM | 0.8 µM | 1.6 µM | 25 µM | 1.6 µM | 25 µM | 50 µM | H-SWLSKTAKKLENSAKKRISEGIAIAIQGGPR-OH
